We go through 18 compounds from ChEMBL document CHEMBL1124187, “Nucleosides. 150. Synthesis and some biological properties of 5-monofluoromethyl, 5-difluoromethyl, and 5-trifluoromethyl derivatives of 2'-deoxyuridine and 2'-deoxy-2'-fluoro-beta-D-arabinofuranosyluracil” (1988).

The target of experiment [1] is Thymidylate synthase (Mus musculus) (UniProt P07607). Description: The compound was tested for inhibition of thymidylate synthase (TS) in L1210 cells. It counts as cell-based. The method in brief:
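In situ thymidylate synthase activity in intact L1210 cells, measured as tritium released from [5-3H]UDR. Reported as ID50.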

Experiment [2] relates to HL-60. Description: The compound was tested for [3H]TdR incorporation into DNA in HL-60 cells. In kind it is functional. The conditions noted are these: Homo sapiens, HL-60, 30 min; read-out: ID50 (the source's name). The gist of the method:
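HL-60 cells labelled with [methyl-3H]TDR (1 µCi, 0.02 µM) for 30 min, then label incorporated into DNA measured. ID50 derived from six nucleoside concentrations using the median-effect equation and plot.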

The next experiment concerns Human alphaherpesvirus 1. Description: Effective dose required for antiherpes activity against HSV-1(F) strain. It counts as functional. The note with it: read-out: ED50 (the source's name).
Experiment [3] deals with HL-60. In words: Growth inhibition against HL-60 after 48 hours incubation period. The note with it: Homo sapiens, HL-60, 48 h; read-out: ID50 (the source's name). It counts as functional. The gist of the method:
(§1)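 HL-60 cell growth inhibition; ID50 derived from six concentrations of each nucleoside using the median-effect equation and plot.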

For experiment [4], the system named is HL-60. In words: Growth inhibition against HL-60 after 24 hours incubation period. The note with it: Homo sapiens, HL-60, 24 h; read-out: ID50 (the source's name). In kind it is functional. The gist of the method:
as §1

Experiment [5] has as its system HL-60. In words: Growth inhibition against HL-60 after 72 hours incubation period. The conditions noted are these: Homo sapiens, HL-60, 72 h; read-out: ID50 (the source's name). It counts as functional. The gist of the method:
as §1

A further experiment concerns Human alphaherpesvirus 2. Description: Effective dose required for antiherpes activity against HSV-2(G) strain. The note with it: read-out: ED50 (the source's name). In kind it is functional.
For a further experiment, the species on record is Homo sapiens. In words: Growth inhibition against HL-60 after 24 hr incubation period. In kind it is functional. The gist of the method:
as §1

A value given as a limit tells only on which side of the number the result lay.

Sequence of Thymidylate synthase (Mus musculus) (P07607 whole entry, looked up): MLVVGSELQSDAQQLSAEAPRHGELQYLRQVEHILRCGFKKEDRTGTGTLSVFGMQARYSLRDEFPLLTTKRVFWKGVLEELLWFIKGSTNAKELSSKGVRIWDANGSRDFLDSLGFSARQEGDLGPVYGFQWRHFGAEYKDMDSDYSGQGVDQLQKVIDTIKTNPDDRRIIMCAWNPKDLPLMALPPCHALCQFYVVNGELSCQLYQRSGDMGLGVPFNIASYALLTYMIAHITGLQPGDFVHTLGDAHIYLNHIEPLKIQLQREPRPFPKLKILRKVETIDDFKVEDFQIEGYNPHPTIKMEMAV

Consider `O=c1[nH]c(=O)n([C@H]2C[C@H](O)[C@@H](CO)O2)cc1C(F)(F)F` [TRIFLURIDINE], for which the ID50 in experiment [1] was determined as 0.035 µM. Further, the IC50 in the experiment with HL-60 [2] turned out to be 14 µM; in the experiment on HL-60 [3] it was 1.7 µM; in the experiment with HL-60 [4] it was 1.5 µM; in the experiment with HL-60 [5], 0.14 µM. Besides, the EC50 is 0.77 µM in the experiment with Human alphaherpesvirus 1 and 1.88 µM in the experiment on Human alphaherpesvirus 2.
On to `CC(=O)OC[C@H]1O[C@@H](n2cc(C(F)(F)F)c(=O)[nH]c2=O)C[C@@H]1OC(C)=O`, for which the EC50 amounted to 4.7 µM in the experiment with Human alphaherpesvirus 1 and 16.3 µM with Human alphaherpesvirus 2. For the same compound, the figures for the IC50 in the experiment with HL-60 [3], with HL-60 [4] and in the experiment on HL-60 [5] were 19 µM, 501 µM and 8.5 µM, respectively.
Regarding `CC(=O)OC[C@H]1O[C@@H](n2cc(C(F)F)c(=O)[nH]c2=O)[C@@H](F)[C@@H]1OC(C)=O`, the EC50 came out at 0.71 µM in the experiment with Human alphaherpesvirus 1 and 2.16 µM with Human alphaherpesvirus 2. For the same compound, the IC50 turned out to be 83 µM in the experiment on HL-60 [3] and 40 µM with HL-60 [5]. The same compound came in with an ID50 in the experiment listed under Homo sapiens of 257 µM.
For the compound `O=c1[nH]c(=O)n([C@@H]2O[C@H](CO)[C@@H](O)[C@@H]2F)cc1CF`, the ID50 in experiment [1] is above 1000 µM. For the same compound, the IC50 in the experiment on HL-60 [2] was determined as 189 µM; in the experiment on HL-60 [3], 202 µM; in the experiment with HL-60 [4], 995 µM; with HL-60 [5], 119 µM. Moreover, the results for the EC50 with Human alphaherpesvirus 1 and in the experiment on Human alphaherpesvirus 2 were 0.68 µM and 0.8 µM, respectively.
Regarding `CC(=O)OC[C@H]1O[C@@H](n2cc(C(F)F)c(=O)[nH]c2=O)C[C@@H]1OC(C)=O`, the EC50 in the experiment on Human alphaherpesvirus 1 is 17 µM; in the experiment with Human alphaherpesvirus 2, 25.1 µM. For the same compound, the IC50 in the experiment with HL-60 [3] amounted to 14 µM; in the experiment with HL-60 [4], 83 µM; in the experiment with HL-60 [5], 14 µM.
The compound `O=c1[nH]c(=O)n([C@H]2C[C@H](O)[C@@H](CO)O2)cc1C(F)F` gave an ID50 in experiment [1] of 0.063 µM. In addition, the IC50 with HL-60 [2] worked out at 5.1 µM; in the experiment with HL-60 [3] it was 1.25 µM; in the experiment on HL-60 [4], 4 µM; in the experiment with HL-60 [5], 0.12 µM. In addition, the EC50 with Human alphaherpesvirus 1 turned out to be 0.8 µM; with Human alphaherpesvirus 2 it was 1.17 µM.
As for `O=c1[nH]c(=O)n([C@@H]2O[C@H](CO)[C@@H](O)[C@@H]2F)cc1C(F)F`, in experiment [1], the ID50 is 56 µM. Also, the IC50 in the experiment with HL-60 [2] was above 1000 µM; with HL-60 [3], 12 µM; with HL-60 [4] it was 97 µM; with HL-60 [5] it was 6.6 µM. For the same compound, the values for the EC50 in the experiment with Human alphaherpesvirus 1 and in the experiment on Human alphaherpesvirus 2 were 0.34 µM and 1.04 µM, respectively.
On to `CC(=O)OC[C@H]1O[C@@H](n2cc(C(F)(F)F)c(=O)[nH]c2=O)[C@@H](F)[C@@H]1OC(C)=O`, for which the EC50 in the experiment on Human alphaherpesvirus 1 and in the experiment with Human alphaherpesvirus 2 was 1.3 µM throughout. Further, the IC50 in the experiment with HL-60 [3] amounted to 62 µM; in the experiment with HL-60 [4], 54 µM; in the experiment with HL-60 [5], 65 µM.
`CC(=O)OC[C@H]1O[C@@H](n2cc(CF)c(=O)[nH]c2=O)C[C@@H]1OC(C)=O`: the EC50 in the experiment with Human alphaherpesvirus 1 and in the experiment with Human alphaherpesvirus 2 was above 100 µM throughout. Moreover, the IC50 with HL-60 [3] amounted to 976 µM; with HL-60 [4] it was 3470 µM; with HL-60 [5] it was 324 µM.
`Cc1cn([C@H]2C[C@H](O)[C@@H](CO)O2)c(=O)[nH]c1=O` [DOXRIBTIMINE] displayed an ID50 in experiment [1] of 75 µM. Besides, the IC50 in the experiment with HL-60 [2] turned out to be 0.61 µM; with HL-60 [3] it was 461 µM; in the experiment on HL-60 [4] it was 901 µM; in the experiment with HL-60 [5], 336 µM. Besides, the EC50 in the experiment on Human alphaherpesvirus 1 and in the experiment with Human alphaherpesvirus 2 was above 1000 µM in each case.
For `CC(=O)OC[C@H]1O[C@@H](n2cc(CF)c(=O)[nH]c2=O)[C@@H](F)[C@@H]1OC(C)=O`, the values for the EC50 in the experiment with Human alphaherpesvirus 1 and with Human alphaherpesvirus 2 were 2.43 µM and 5.19 µM, respectively. Moreover, the IC50 stood at 500 µM with HL-60 [3], 860 µM in the experiment on HL-60 [4] and 312 µM in the experiment with HL-60 [5].
`O=c1[nH]c(=O)n([C@@H]2O[C@H](CO)[C@@H](O)[C@@H]2F)cc1CO` came in with an ID50 in experiment [1] above 1000 µM. The EC50 turned out to be 2 µM in the experiment on Human alphaherpesvirus 1 and 5.5 µM with Human alphaherpesvirus 2. For the same compound, the values for the IC50 with HL-60 [3], in the experiment on HL-60 [4] and in the experiment on HL-60 [5] were 1160 µM, above 5000 µM and 1920 µM, respectively.
In the case of `O=c1[nH]c(=O)n([C@@H]2O[C@H](CO)[C@@H](O)[C@@H]2F)cc1C(F)(F)F`, the ID50 in experiment [1] stood at 14 µM. Moreover, the IC50 in the experiment on HL-60 [2] was above 1000 µM; in the experiment on HL-60 [3], 29 µM; in the experiment on HL-60 [4] it was 304 µM; in the experiment on HL-60 [5], 17 µM. In addition, the EC50 in the experiment on Human alphaherpesvirus 1 came to 0.83 µM; in the experiment with Human alphaherpesvirus 2, 1.7 µM.
Turning to `Cc1cn([C@@H]2O[C@H](CO)[C@@H](O)[C@@H]2F)c(=O)[nH]c1=O` [5-METHYL-2'-FLUOROARAURACIL], the ID50 in experiment [1] was above 1000 µM. Further, the IC50 in the experiment on HL-60 [2] amounted to 20 µM; in the experiment with HL-60 [3], 51 µM; with HL-60 [4], 136 µM; with HL-60 [5], 25 µM. For the same compound, the EC50 with Human alphaherpesvirus 1 and with Human alphaherpesvirus 2 was 0.07 µM each time.
Regarding `CC(=O)OC[C@H]1O[C@@H](n2cc(C)c(=O)[nH]c2=O)[C@@H](F)[C@@H]1OC(C)=O`, the EC50 with Human alphaherpesvirus 1 came out at 0.44 µM; in the experiment on Human alphaherpesvirus 2, 1.23 µM. In addition, the IC50 is 209 µM in the experiment on HL-60 [3], above 1000 µM with HL-60 [4] and 119 µM in the experiment with HL-60 [5].
Regarding `O=c1[nH]c(=O)n([C@H]2C[C@H](O)[C@@H](CO)O2)cc1CF`, the ID50 in experiment [1] stood at 11 µM. The IC50 in the experiment with HL-60 [2] was 18.6 µM; in the experiment on HL-60 [3], above 1000 µM; in the experiment on HL-60 [4], 178 µM; with HL-60 [5], above 1000 µM. Also, the EC50 in the experiment with Human alphaherpesvirus 1 and with Human alphaherpesvirus 2 was above 100 µM in each case.
For `O=c1[nH]c(=O)n([C@H]2C[C@H](O)[C@@H](CO)O2)cc1CO`, the ID50 in experiment [1] is above 1000 µM.
Still for that read-out and setting: with `O=Cc1cn([C@@H]2O[C@H](CO)[C@@H](O)[C@@H]2F)c(=O)[nH]c1=O` the figure was above 1000 µM.
